From publication PMC4980839 (Archiv der Pharmazie, 2010)
Where two headings read alike, the source gives them in different places.

Experiments:
Type in all cases: biochemical
human PDE5 = human PDE5 (Homo sapiens, UniProt O76074); test: PDE5 inhibition, IMAP fluorescence polarization phosphodiesterase assay; settings: for inhibition at 50 µM: read-out: % cGMP inhibition (50 μM)
PDE3B = PDE3B (Homo sapiens, UniProt Q13370); test: PDE3B inhibition
Method in brief: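 Reaction started with a substrate solution of 50 nM TAMRA-cGMP and/or Fl-cAMP. Run 60 min at room temperature, stopped with IMAP binding solution. Hydrolysis read as fluorescence polarization (TAMRA 530–590 nm).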

PDE4B = PDE4B (Homo sapiens, UniProt Q07343); test: PDE4B inhibition
PDE4B, sequence (Q07343 whole entry): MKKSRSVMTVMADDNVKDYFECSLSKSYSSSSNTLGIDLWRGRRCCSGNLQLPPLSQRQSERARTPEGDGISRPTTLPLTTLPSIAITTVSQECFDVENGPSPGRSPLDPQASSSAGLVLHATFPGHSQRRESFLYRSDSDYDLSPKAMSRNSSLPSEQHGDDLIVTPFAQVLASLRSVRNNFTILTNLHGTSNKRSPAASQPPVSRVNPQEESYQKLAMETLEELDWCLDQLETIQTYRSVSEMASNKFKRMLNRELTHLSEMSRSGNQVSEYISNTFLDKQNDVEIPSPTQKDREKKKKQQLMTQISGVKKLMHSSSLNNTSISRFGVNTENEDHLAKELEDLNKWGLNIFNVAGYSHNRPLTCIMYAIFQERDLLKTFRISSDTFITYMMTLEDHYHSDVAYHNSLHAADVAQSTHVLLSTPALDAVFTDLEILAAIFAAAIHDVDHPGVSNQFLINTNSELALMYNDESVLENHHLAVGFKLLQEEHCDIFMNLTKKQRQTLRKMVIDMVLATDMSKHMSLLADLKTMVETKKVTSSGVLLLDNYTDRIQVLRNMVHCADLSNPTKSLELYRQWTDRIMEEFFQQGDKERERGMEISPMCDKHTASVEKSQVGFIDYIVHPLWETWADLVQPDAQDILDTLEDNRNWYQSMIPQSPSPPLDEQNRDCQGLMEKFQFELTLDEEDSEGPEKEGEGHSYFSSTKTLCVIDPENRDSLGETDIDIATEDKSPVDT

PDE11A = PDE11A (Homo sapiens, UniProt Q9HCR9); test: PDE11A inhibition
PDE11A, sequence (Q9HCR9 whole entry): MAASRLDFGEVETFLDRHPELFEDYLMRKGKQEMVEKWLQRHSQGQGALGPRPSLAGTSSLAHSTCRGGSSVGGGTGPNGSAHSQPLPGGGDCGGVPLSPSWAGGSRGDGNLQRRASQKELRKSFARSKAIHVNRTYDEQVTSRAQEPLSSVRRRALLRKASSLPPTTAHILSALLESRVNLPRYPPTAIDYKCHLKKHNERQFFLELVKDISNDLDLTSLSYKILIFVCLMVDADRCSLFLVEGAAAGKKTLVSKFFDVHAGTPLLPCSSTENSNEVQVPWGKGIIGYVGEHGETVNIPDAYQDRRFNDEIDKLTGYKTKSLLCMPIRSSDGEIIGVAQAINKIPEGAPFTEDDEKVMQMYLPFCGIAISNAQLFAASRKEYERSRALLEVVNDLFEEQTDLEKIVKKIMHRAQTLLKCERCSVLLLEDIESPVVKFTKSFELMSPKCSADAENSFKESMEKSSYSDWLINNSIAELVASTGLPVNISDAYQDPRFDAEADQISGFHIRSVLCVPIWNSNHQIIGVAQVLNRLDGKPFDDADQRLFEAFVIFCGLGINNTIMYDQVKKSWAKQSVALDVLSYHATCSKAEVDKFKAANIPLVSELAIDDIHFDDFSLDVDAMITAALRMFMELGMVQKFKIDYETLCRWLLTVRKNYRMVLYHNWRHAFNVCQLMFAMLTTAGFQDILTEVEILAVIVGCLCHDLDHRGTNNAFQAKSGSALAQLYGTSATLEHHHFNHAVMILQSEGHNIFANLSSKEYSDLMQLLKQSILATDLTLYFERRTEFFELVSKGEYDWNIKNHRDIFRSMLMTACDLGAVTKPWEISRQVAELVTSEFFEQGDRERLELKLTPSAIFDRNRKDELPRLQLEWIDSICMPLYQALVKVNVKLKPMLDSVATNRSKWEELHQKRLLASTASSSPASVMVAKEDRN

[1] = read-out: IC50 PDE3B cGMP, cGMP as substrate

PDE3B, sequence (Q13370 592-1112 limits assumed): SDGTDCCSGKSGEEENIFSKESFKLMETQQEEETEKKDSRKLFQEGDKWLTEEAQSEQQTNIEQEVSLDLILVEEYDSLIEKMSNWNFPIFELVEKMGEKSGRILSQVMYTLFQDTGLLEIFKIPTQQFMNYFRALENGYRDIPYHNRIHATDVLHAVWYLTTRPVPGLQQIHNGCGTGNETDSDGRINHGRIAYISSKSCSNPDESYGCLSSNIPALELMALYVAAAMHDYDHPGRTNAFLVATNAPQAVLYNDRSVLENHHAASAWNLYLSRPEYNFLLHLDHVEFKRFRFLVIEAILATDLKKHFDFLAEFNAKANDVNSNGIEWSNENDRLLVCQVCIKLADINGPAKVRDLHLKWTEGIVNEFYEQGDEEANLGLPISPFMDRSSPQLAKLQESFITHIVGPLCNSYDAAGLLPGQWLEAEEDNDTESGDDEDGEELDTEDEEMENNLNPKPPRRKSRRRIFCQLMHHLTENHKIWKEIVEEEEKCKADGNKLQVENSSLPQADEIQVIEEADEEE

SMILES	inhibition at 50 µM (human PDE5)	other results
COC(=O)[C@H]1Cc2c([nH]c3ccccc23)[C@@H](c2ccc(Cl)cc2)N1 [I, Methyl (1R,3R)-1-(4 chlorophenyl)-2,3,4,9-tetrahydro-1H-β-carboline-3-carboxylate]	35%	
COC(=O)[C@H]1Cc2c([nH]c3ccccc23)[C@H](c2ccc(Cl)cc2)N1 [II, Methyl (1S,3R)-1-(4-chlorophenyl)-2,3,4,9-tetrahydro-1H-β-carboline-3-carboxylate]	4%	
COC(=O)[C@@H]1Cc2c([nH]c3ccccc23)[C@H](c2ccc(Cl)cc2)N1 [III, Methyl (1S,3S)-1-(4-chlorophenyl)-2,3,4,9-tetrahydro-1H-β-carboline-3-carboxylate]	9%	
COC(=O)[C@@H]1Cc2c([nH]c3ccccc23)[C@@H](c2ccc(Cl)cc2)N1 [IV, Methyl (1R,3S)-1-(4-chlorophenyl)-2,3,4,9-tetrahydro-1H-β-carboline-3-carboxylate]	48%	
CC(C)(C)N1C(=O)[C@H]2Cc3c([nH]c4ccccc34)[C@@H](c3ccc(Cl)cc3)N2C1=O [IX, (5R,11aR)-2-tert-Butyl-5-(4-chlorophenyl)-5,6,11,11a-tetrahydro-1H-imidazo[1’,5’:1,6]pyrido[3,4-b]indole-1,3(2H)-dione]	100%	IC50 (human PDE5): 600 nM
CN1CC(=O)N2[C@H](c3ccc4c(c3)OCO4)c3[nH]c4ccccc4c3C[C@@H]2C1=O [Tadalafil, reference compound]		IC50 (PDE3B): > 50000 nM; IC50 (PDE3B; [1]): > 50000 nM
CCN1C(=O)[C@H]2Cc3c([nH]c4ccccc34)[C@@H](c3ccc(Cl)cc3)N2C1=O [V, (5R,11aR)-2-Ethyl-5-(4-chlorophenyl)-5,6,11,11a-tetrahydro-1H-imidazo[1’,5’:1,6]pyrido[3,4-b]indole-1,3(2H)-dione]	85%	IC50 (human PDE5): 1100 nM
CCN1C(=O)[C@H]2Cc3c([nH]c4ccccc34)[C@H](c3ccc(Cl)cc3)N2C1=O [VI, (5S,11aR)-2-Ethyl-5-(4-chlorophenyl)-5,6,11,11a-tetrahydro-1H-imidazo[1’,5’:1,6]pyrido[3,4-b]indole-1,3(2H)-dione]	47%	
CCN1C(=O)[C@@H]2Cc3c([nH]c4ccccc34)[C@H](c3ccc(Cl)cc3)N2C1=O [VII, (5S,11aS)-2-Ethyl-5-(4-chlorophenyl)-5,6,11,11a-tetrahydro-1H-imidazo[1’,5’:1,6]pyrido[3,4-b]indole-1,3(2H)-dione]	30%	
CCN1C(=O)[C@@H]2Cc3c([nH]c4ccccc34)[C@@H](c3ccc(Cl)cc3)N2C1=O [VIII, (5R,11aS)-2-Ethyl-5-(4-chlorophenyl)-5,6,11,11a-tetrahydro-1H-imidazo[1’,5’:1,6]pyrido[3,4-b]indole-1,3(2H)-dione]	102%	
CC(C)(C)N1C(=O)[C@H]2Cc3c([nH]c4ccccc34)[C@H](c3ccc(Cl)cc3)N2C1=O [X, (5S,11aR)-2-tert-Butyl-5-(4-chlorophenyl)-5,6,11,11a-tetrahydro-1H-imidazo[1’,5’:1,6]pyrido[3,4-b]indole-1,3(2H)-dione]	54%	
CC(C)(C)N1C(=O)[C@@H]2Cc3c([nH]c4ccccc34)[C@H](c3ccc(Cl)cc3)N2C1=O [XI, (5S,11aS)-2-tert-Butyl-5-(4-chlorophenyl)-5,6,11,11a-tetrahydro-1H-imidazo[1’,5’:1,6]pyrido[3,4-b]indole-1,3(2H)-dione]	20%	
CC(C)(C)N1C(=O)[C@@H]2Cc3c([nH]c4ccccc34)[C@@H](c3ccc(Cl)cc3)N2C1=O [XII, (5R,11aS)-2-tert-Butyl-5-(4-chlorophenyl)-5,6,11,11a-tetrahydro-1H-imidazo[1’,5’:1,6]pyrido[3,4-b]indole-1,3(2H)-dione]	83%	IC50 (human PDE5): > 10000 nM
O=C1[C@H]2Cc3c([nH]c4ccccc34)[C@@H](c3ccc(Cl)cc3)N2C(=O)N1c1ccc(Cl)cc1 [XIII, (5R,11aR)-2,5-Bis(4-chlorophenyl)-5,6,11,11a-tetrahydro-1H-imidazo[1’,5’:1,6]pyrido[3,4-b]indole-1,3(2H)-dione]	22%	
O=C1[C@H]2Cc3c([nH]c4ccccc34)[C@H](c3ccc(Cl)cc3)N2C(=O)N1c1ccc(Cl)cc1 [XIV, (5S,11aR)-2,5-Bis(4-chlorophenyl)-5,6,11,11a-tetrahydro-1H-imidazo[1’,5’:1,6]pyrido[3,4-b]indole-1,3(2H)-dione]	29%	
COC(=O)[C@@H]1Cc2c([nH]c3ccccc23)[C@H](c2ccc(Cl)cc2)N1C(=O)CCl [XIX, Methyl (1S, 3S)-1-(4-chlorophenyl)-2-(chloroacetyl)-2,3,4,9-tetrahydro-1H-b-carboline-3-carboxylate]		% cGMP inhibition (50 μM) (human PDE5; PDE5, compound at 50 μM, triplicate, TAMRA-cGMP substrate): 6%
O=C1[C@@H]2Cc3c([nH]c4ccccc34)[C@H](c3ccc(Cl)cc3)N2C(=O)N1c1ccc(Cl)cc1 [XV, (5S,11aS)-2,5-Bis(4-chlorophenyl)-5,6,11,11a-tetrahydro-1H-imidazo[1’,5’:1,6]pyrido[3,4-b]indole-1,3(2H)-dione]	33%	
O=C1[C@@H]2Cc3c([nH]c4ccccc34)[C@@H](c3ccc(Cl)cc3)N2C(=O)N1c1ccc(Cl)cc1 [XVI, (5R,11aS)-2,5-Bis(4-chlorophenyl)-5,6,11,11a-tetrahydro-1H-imidazo[1’,5’:1,6]pyrido[3,4-b]indole-1,3(2H)-dione]	84%	IC50 (human PDE5): 1090 nM
COC(=O)[C@H]1Cc2c([nH]c3ccccc23)[C@@H](c2ccc(Cl)cc2)N1C(=O)CCl [XVII, Methyl (1R,3R)-1-(4-chlorophenyl)-2-(chloroacetyl)-2,3,4,9-tetrahydro-1H-β-carboline-3-carboxylate]	25%	
COC(=O)[C@H]1Cc2c([nH]c3ccccc23)[C@H](c2ccc(Cl)cc2)N1C(=O)CCl [XVIII, Methyl (1S,3R)-1-(4-chlorophenyl)-2-(chloroacetyl)-2,3,4,9-tetrahydro-1H-β-carboline-3-carboxylate]	6%	
COC(=O)[C@@H]1Cc2c([nH]c3ccccc23)[C@@H](c2ccc(Cl)cc2)N1C(=O)CCl [XX, Methyl (1R,3S)-1-(4-chlorophenyl)-2-(chloroacetyl)-2,3,4,9-tetrahydro-1H-β-carboline-3-carboxylate]	78%	
CCN1CC(=O)N2[C@H](c3ccc(Cl)cc3)c3[nH]c4ccccc4c3C[C@@H]2C1=O [XXI, (6R,12aR)-2-Ethyl-6-(4-chlorophenyl)-2,3,6,7,12,12a-hexahydropyrazino[1’,2’:1,6]pyrido[3,4-b]indole-1,4-dione]	102%	potency compared with tadalafil (human PDE5; PDE5 IC50 relative to tadalafil): two-fold; IC50 (human PDE5; read-out: IC50 PDE5A, Table 5 PDE panel): 3 nM; IC50 (PDE3B): > 50000 nM; IC50 (PDE3B; [1]): > 50000 nM; IC50 (PDE4B): > 50000 nM; IC50 (PDE11A; IC50 PDE11A cAMP, cAMP as substrate): 706 nM; IC50 (PDE11A; IC50 PDE11A cGMP, cGMP as substrate): 157 nM; Selectivity index IC50 (PDE11/PDE5) cGMP/cGMP (PDE11A; PDE11A with cGMP versus PDE5 with cGMP): 52.3
CCN1CC(=O)N2[C@@H](c3ccc(Cl)cc3)c3[nH]c4ccccc4c3C[C@@H]2C1=O [XXII, (6S,12aR)-2-Ethyl-6-(4-chlorophenyl)-2,3,6,7,12,12a-hexahydropyrazino[1’,2’:1,6]pyrido[3,4-b]indole-1,4-dione]	80%	IC50 (human PDE5): 1720 nM
CCN1CC(=O)N2[C@@H](c3ccc(Cl)cc3)c3[nH]c4ccccc4c3C[C@H]2C1=O [XXIII, (6S,12aS)-2-Ethyl-6-(4-chlorophenyl)-2,3,6,7,12,12a-hexahydropyrazino[1’,2’:1,6]pyrido[3,4-b]indole-1,4-dione]	45%	
CCN1CC(=O)N2[C@H](c3ccc(Cl)cc3)c3[nH]c4ccccc4c3C[C@H]2C1=O [XXIV, (6R,12aS)-2-Ethyl-6-(4-chlorophenyl)-2,3,6,7,12,12a-hexahydropyrazino[1’,2’:1,6]pyrido[3,4-b]indole-1,4-dione]	87%	IC50 (human PDE5): 1200 nM
CC(C)(C)N1CC(=O)N2[C@H](c3ccc(Cl)cc3)c3[nH]c4ccccc4c3C[C@@H]2C1=O [XXV, (6R,12aR)-2-tert-Butyl-6-(4-chlorophenyl)-2,3,6,7,12,12a-hexahydropyrazino[1’,2’:1,6]pyrido[3,4-b]indole-1,4-dione]	55%	
CC(C)(C)N1CC(=O)N2[C@@H](c3ccc(Cl)cc3)c3[nH]c4ccccc4c3C[C@@H]2C1=O [XXVI, (6S,12aR)-2-tert-Butyl-6-(4-chlorophenyl)-2,3,6,7,12,12a-hexahydropyrazino[1’,2’:1,6]pyrido[3,4-b]indole-1,4-dione]	10%	
CC(C)(C)N1CC(=O)N2[C@@H](c3ccc(Cl)cc3)c3[nH]c4ccccc4c3C[C@H]2C1=O [XXVII, (6S,12aS)-2-tert-Butyl-6-(4-chlorophenyl)-2,3,6,7,12,12a-hexahydropyrazino[1’,2’:1,6]pyrido[3,4-b]indole-1,4-dione]	42%	
CC(C)(C)N1CC(=O)N2[C@H](c3ccc(Cl)cc3)c3[nH]c4ccccc4c3C[C@H]2C1=O [XXVIII, (6R,12aS)-2-tert-Butyl-6-(4-chlorophenyl)-2,3,6,7,12,12a-hexahydropyrazino[1’,2’:1,6]pyrido[3,4-b]indole-1,4-dione]	55%	
